≈ marks a conversion by molar mass, not a printed value. Calls of active or inactive are those of the source. Where only a bound is given, the exact number is not on record here.

Data set [1] concerns the target T1, Bile acid receptor (Homo sapiens) (UniProt Q96RI1).
T1 sequence (whole entry): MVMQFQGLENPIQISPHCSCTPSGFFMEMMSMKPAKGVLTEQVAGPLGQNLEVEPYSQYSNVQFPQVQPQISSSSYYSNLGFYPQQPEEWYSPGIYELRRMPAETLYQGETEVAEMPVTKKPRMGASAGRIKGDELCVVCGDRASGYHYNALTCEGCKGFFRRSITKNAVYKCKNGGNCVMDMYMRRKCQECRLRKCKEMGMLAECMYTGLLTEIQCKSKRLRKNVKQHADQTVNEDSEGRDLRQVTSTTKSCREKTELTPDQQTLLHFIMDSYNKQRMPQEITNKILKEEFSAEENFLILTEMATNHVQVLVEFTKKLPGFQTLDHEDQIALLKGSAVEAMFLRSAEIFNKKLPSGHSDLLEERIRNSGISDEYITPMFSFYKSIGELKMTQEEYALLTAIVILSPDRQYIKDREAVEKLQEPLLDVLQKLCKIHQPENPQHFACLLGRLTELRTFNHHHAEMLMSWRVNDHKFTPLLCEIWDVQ
Put plainly: Activity at FXR (unknown origin). An outline of the steps:
(§1)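 Eight-point serial dilutions tested in an in-house AlphaScreen-based nuclear receptor panel; activity derived from nonlinear regression curves.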

Data set [2] can be described thus: Tmax in CD1 mouse at 5 mg/kg, po measured up to 8 hrs post dose. Format: ADME, organism-based. As to conditions: in vivo. An outline of the steps: (§2)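 Mice dosed orally at 5 mg/kg in 0.5% (w/v) HPMC in water with 5% (v/v) DMSO; blood, liver and kidney concentrations followed to 8 h. AUC0–8h given in h·ng/mL; parameters reported as means.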
The test system of the next data set is Mus musculus. In words: In vivo inhibition of ACMSD in C57BL/6 mouse assessed as increase in NAD+ levels in liver at 15 and 30 mg/kg/day for 10 days dosed as diet supplement by ion-pair C18- HPLC chromatography. It is filed as functional, organism-based. An outline of the steps:
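Male mice given the compound in the diet for 10 days; vehicle 5% DMSO, 20% PEG. After a 3 h fast, livers snap-frozen and ground; NAD+ extracted by sonication in HClO4, quantified by ion-pair C18 HPLC and normalised to BCA protein. One-way ANOVA with Dunnett's test.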

The next data set deals with HepG2. In words: Cytotoxicity against human HepG2 cells assessed as reduction in cell viability after 4 hrs by celltiter-glo assay. It is filed as cell-based. As to conditions: hepg2, 4 h. An outline of the steps:
(§3)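 HepG2 or AML12 cells, 5 × 10^3 per well, exposed to compound for 4 h at 37 °C. Viability read as ATP by CellTiter-Glo luminescence; tamoxifen control.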
(In general: Cellular ATP, detected with luciferase, serves as a proxy for viable cell number.)

Data set [3] in a line: Half life in CD1 mouse at 0.5 mg/kg, iv measured up to 24 hrs post dose. Format: ADME, organism-based. As to conditions: in vivo. In short, it runs like this: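 Mice given 0.5 mg/kg IV in saline containing 5% (v/v) DMSO and 20% (v/v) PEG400; blood pharmacokinetic parameters reported as means.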
Data set [4] is filed under the species Homo sapiens. In words: Activity at TR (unknown origin). An outline of the steps: as §1
Data set [5] in a line: Drug uptake in mouse central nervous system at 5 mg/kg, po. As to conditions: in vivo. Format: ADME, organism-based.
A short description of data set [6]: Cytotoxicity against mouse AML-12 cells assessed as reduction in cell viability after 4 hrs by celltiter-glo assay. It is filed as cell-based. As to conditions: aml-12, 4 h. An outline of the steps:
as §3

The next data set deals with Cytochrome P450 3A4 (Homo sapiens, UniProt P08684). In words: Inhibition of recombinant human CYP3A4 expressed in baculosomes expression system using fluorogenic-BOMCC as substrate by fluorescent homogeneous assay. It is filed as ADME. An outline of the steps:
(§4)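 Recombinant CYP baculosomes with fluorogenic substrates, at concentrations below their Km; homogeneous fluorescence read-out, run in triplicate. IC50 classes: <1 μM potent, 1–10 μM moderate, >10 μM weak or none.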

The species named for data set [7] is Homo sapiens. Put plainly: Activity at RXR (unknown origin). An outline of the steps: as §1
Data set [8] can be described thus: Ratio of AUClast in mouse liver to blood at 5 mg/kg, po measured up to 8 hrs post dose.
Data set [9] concerns the target T2, 2-amino-3-carboxymuconate-6-semialdehyde decarboxylase (Homo sapiens, UniProt Q8TDX5). Put plainly: Inhibition of ACMSD in human primary hepatocytes assessed as increase in intracellular NAD+ levels at 5 uM after 48 hrs by NAD/NADH-Glo assay. It is filed as cell-based.
Target sequence in this assay (Q8TDX5 whole entry, looked up): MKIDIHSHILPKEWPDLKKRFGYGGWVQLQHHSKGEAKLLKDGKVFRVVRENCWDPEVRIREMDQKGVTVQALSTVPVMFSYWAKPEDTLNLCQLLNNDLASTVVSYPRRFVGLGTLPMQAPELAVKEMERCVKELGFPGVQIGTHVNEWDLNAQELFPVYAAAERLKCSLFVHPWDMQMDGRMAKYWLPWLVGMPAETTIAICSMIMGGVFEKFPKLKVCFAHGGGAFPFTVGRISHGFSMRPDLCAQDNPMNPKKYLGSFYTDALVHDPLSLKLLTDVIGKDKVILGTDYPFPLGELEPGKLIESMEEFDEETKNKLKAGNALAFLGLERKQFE
Data set [10] can be described thus: Cmax in CD1 mouse at 5 mg/kg, po measured up to 8 hrs after dose. As to conditions: in vivo. It is filed as ADME, organism-based. Details: dose 5 mg/kg, route oral. An outline of the steps:
as §2

Data set [11] can be described thus: Solubility of compound in PBS buffer at pH 7.4 after 24 hrs by UV/vis-spectroscopic analysis. It is filed as physicochemical. In short, it runs like this: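 Compound in PBS pH 7.4 with 1% DMSO mixed, incubated 24 h and vacuum-filtered; filtrate read by UV/vis and relative solubility calculated from summed readings against a standard. Reported in mg/mL.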

Data set [12] addresses T3, Vitamin D3 receptor (Homo sapiens) (UniProt P11473).
T3 sequence (whole entry): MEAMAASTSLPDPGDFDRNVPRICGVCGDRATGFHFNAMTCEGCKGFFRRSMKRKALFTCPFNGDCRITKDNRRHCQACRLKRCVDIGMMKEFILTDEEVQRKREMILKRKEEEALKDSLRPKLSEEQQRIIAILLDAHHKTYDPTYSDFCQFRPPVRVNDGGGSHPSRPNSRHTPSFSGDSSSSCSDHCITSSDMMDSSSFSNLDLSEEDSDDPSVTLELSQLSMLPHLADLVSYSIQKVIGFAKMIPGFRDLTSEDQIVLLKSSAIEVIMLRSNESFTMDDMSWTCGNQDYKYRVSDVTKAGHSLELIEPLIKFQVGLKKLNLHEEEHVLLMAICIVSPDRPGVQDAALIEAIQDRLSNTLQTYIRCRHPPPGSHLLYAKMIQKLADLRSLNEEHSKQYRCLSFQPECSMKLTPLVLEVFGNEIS
Put plainly: Activity at VDR (unknown origin). In short, it runs like this:
as §1

The next data set concerns the target Cytochrome P450 2D6 (Homo sapiens, UniProt P10635). Put plainly: Inhibition of recombinant human CYP2D6 expressed in baculosomes expression system using fluorogenic-BOMCC as substrate by fluorescent homogeneous assay. Format: ADME. In short, it runs like this:
as §4

For data set [13], the target named is T2, 2-amino-3-carboxymuconate-6-semialdehyde decarboxylase. In words: Inhibition of human ACMSD expressed in Pichia pastoris using ACMS as substrate by coupled spectrophotometric assay. In short, it runs like this: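 Recombinant enzyme purified from Pichia pastoris; ACMS substrate generated in a pre-assay mix from 10 μM 3-hydroxyanthranilic acid by Ralstonia metallidurans 3-hydroxyanthranilate 3,4-dioxygenase, formation monitored at 360 nm. Enzyme and compound then added together; activity from initial rate of absorbance decrease minus a no-enzyme control. Serial dilutions, 1.0% DMSO throughout. IC50 from concentration–response curves, mean ± SD of three independent experiments.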
Target sequence in this assay (Q8TDX5 whole entry): as the sequence (Q8TDX5 whole entry, looked up) above

The nature of data set [14]: Drug uptake in mouse central nervous system at 5 mg/kg, po in presence of P-gp inhibitor Elacridar. Format: ADME, organism-based. As to conditions: in vivo.

Cytochrome P450 2D6, sequence (P10635 whole entry): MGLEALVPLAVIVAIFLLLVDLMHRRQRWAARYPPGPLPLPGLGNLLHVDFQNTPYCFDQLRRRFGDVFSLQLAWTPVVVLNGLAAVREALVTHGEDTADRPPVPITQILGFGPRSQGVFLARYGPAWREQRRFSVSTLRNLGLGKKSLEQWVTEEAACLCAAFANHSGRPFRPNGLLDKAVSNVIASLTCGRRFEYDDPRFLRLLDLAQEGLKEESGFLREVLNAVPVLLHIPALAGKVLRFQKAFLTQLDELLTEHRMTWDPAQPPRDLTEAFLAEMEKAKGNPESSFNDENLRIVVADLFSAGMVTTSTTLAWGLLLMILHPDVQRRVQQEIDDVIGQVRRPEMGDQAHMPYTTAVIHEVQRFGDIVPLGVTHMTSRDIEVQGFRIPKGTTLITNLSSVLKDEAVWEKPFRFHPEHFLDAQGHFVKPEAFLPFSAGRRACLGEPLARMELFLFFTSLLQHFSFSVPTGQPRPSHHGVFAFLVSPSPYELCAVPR
Cytochrome P450 3A4, sequence (P08684 whole entry): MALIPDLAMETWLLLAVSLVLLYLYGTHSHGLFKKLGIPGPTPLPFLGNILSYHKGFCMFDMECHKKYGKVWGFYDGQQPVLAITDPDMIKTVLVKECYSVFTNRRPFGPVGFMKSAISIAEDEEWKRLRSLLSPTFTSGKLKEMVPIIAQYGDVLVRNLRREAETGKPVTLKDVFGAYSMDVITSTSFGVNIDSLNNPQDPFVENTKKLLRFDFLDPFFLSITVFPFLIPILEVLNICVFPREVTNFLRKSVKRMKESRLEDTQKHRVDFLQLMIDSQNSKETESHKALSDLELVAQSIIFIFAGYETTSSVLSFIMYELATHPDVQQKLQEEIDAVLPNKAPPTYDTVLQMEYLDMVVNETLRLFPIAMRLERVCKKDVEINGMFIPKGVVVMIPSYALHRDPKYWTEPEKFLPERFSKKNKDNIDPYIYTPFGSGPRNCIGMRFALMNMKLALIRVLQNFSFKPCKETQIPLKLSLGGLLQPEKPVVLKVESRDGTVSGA

In the case of `N#Cc1c(-c2cccs2)nc(SCc2cccc(CC(=O)O)c2)[nH]c1=O`, the result (in data set [1]; in the data set listed under Homo sapiens [4]; in the data set filed under Homo sapiens [7]; in data set [12]) was inactive. Moreover, the Tmax in data set [2] is 2 h. Also, the inhibition result (with Mus musculus; in data set [9]) was “Active” in each case. The Activity entry (in the data set on HepG2; in [6]) was “Non-Toxic” throughout. For the same molecule, the half-life in data set [3] is 5.33 h. The Drug uptake result in [5] and in data set [14] was “Not Active” in each case. Also, the IC50 at Cytochrome P450 3A4 is > 10 µM; on Cytochrome P450 2D6, > 10 µM; in [13] it was 0.013 µM. For the same molecule, the Kp at 8 h in [8] was 1.5. Also, the Cmax in data set [10] came out at 2.57 µg/mL. For the same molecule, the solubility at 24 h in data set [11] is 0.8 mg/mL (≈ 2090 µM).

Broadly, the Tmax is the time at which the peak concentration occurs. As a reminder, the half-life is the time needed for the level to fall by half in the phase considered. High values mean slow loss, low ones fast loss. What is called IC50 is the concentration at which inhibition is half-maximal. As usually defined, the Kp is tissue or fluid exposure divided by exposure in the circulation. A word on the Cmax: it is the maximum level reached in the sampled fluid or tissue. The term solubility denotes the concentration that dissolves in the medium under given conditions. High values mean much dissolved substance, low ones little dissolved substance.

The values above are taken from ChEMBL document CHEMBL4024800, “α-Amino-β-carboxymuconate-ε-semialdehyde Decarboxylase (ACMSD) Inhibitors as Novel Modulators of De Novo Nicotinamide Adenine Dinucleotide (NAD+) Biosynthesis” (J Med Chem, 2018).
